Screening results as filed in PubChem BioAssay.
Hits are enriched below; roughly 4.3% of the tested compounds scored in any of these assays.
TAAR1 antagonist – human TAAR1 antagonists, primary screen, Fluo-8 calcium fluorescence, CHO RD-HGA16 cells; inhibition, % at 3 µM; 360,000 tested, 1.5% active; antagonist;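 active = inhibition above a per-plate cutoff, the mean inhibition of test compounds on that plate plus 3 SD, cut at about 49% in these data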;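 note: 0% = DMSO plus EC80 beta-PEA response and 100% = DMSO alone without agonist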
Target sequence (Q96RJ0 whole entry, looked up): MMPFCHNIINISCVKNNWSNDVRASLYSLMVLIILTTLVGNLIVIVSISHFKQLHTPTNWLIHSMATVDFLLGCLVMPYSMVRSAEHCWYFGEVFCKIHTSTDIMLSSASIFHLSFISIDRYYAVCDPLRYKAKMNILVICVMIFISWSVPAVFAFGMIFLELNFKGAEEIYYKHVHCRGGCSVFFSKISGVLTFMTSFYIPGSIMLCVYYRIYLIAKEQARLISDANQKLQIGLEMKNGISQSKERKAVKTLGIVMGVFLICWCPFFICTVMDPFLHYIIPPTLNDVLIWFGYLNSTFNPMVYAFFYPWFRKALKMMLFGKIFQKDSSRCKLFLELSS
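Material: RD-HGA16 CHO cells with stable hTAAR1 and Gα16; Dosing: single nominal final test compound concentration of 3 µM; Schedule: seeding 17-24 h prior, 75-min 37 °C, 30-min RT dye loading; Detection: kinetic Fluo-8 calcium fluorescence measurement; Measure: % inhibition from peak post-agonist over basal fluorescence ratio; Benchmarks: vehicle and agonist controls.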
GalR3 antagonist – GalR3 antagonists in HEK293 cells, primary screen, cell-based, fluorescence readout. inhibition, % at 3 µM. HEK293 GalR3-CNG cAMP membrane potential fluorescence; galR3 body fused to GalR1 C-terminus. 360,000 tested, 0.44% active. AID 651719, 2012;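 active = inhibition above the screen-wide average plus 3 SD, cut at about 13% in these data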;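 note: forskolin and galanin both at EC90 stimulate the cells; cAMP rise reported by CNG channel membrane potential dye signal; 0% = forskolin plus galanin with DMSO and 100% = forskolin alone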
TAAR1 ag – human TAAR1 agonists, primary screen, Fluo-8 calcium fluorescence, CHO RD-HGA16 cells | activation, % at 3 µM | vehicle wells 0%, saturating PEA agonist 100% | 360,000 tested, 0.99% active;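 active = activation above the mean activation of all test compounds in the run plus 3 SD, cut at about 38% in these data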
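System: CHO RD-HGA16 cells carrying human TAAR1 plus Gα16; Incubation: 17-24 h seeding, 75 min 37 °C dye, 30 min RT; Measured by: Fluo-8 fluorescence, 5 s baseline then 140 s kinetic read; Control set: DMSO and PEA EC100; Replication: single well for each compound.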
OX1R antag-1 – OX1R (HCRTR1) antagonists, primary screen, fluorescence, CHO/OX1R cells, Fluo-8 calcium, orexin A. 330,000 tested, 0.43% active. inhibition, % at 5 µM. Fluo-8 calcium fluorescence. Orexin/Hypocretin receptor type 1 (Homo sapiens), O43613. AID 434989, 2010;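 active = inhibition above its plate's threshold, mean inhibition of all tested compounds on the plate plus 3 SD, cut at about 37% in these data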;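 note: 0% = orexin A challenge wells and 100% = SB-334867-A antagonist wells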
CHO parental Ca – ATP-evoked calcium signal inhibitors, parental CHO, primary screen, counter-screen for OX1R antagonist project, cell-based, fluorescence, Fluo-8 calcium dye. inhibition, % at 5.6 µM. AID 463079, 2010. parental CHO-K1, ATP-induced calcium, Fluo-8 fluorescence. 330,000 tested, 0.63% active;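 active = inhibition above that plate's mean sample inhibition plus 3 SD, cut at about 26% in these data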;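 note: 0% = ATP-challenged DMSO wells and 100% = DMSO wells without ATP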
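Test system: parental CHO cells; detection: calcium-sensitive Fluo-8 fluorescence; evaluation: percent inhibition of calcium signal; also added: ATP as calcium-mobilizing challenge; repeats: one well per compound; control set: ATP-challenged DMSO wells low, unchallenged DMSO wells high; compound: single nominal dose of 5.6 µM per compound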
OX1R antag-2 – antagonists of human orexin 1 receptor (OX1R) | OX1R-expressing cells, FRET antagonist read-out | inhibition, % at 6.6 µM | 330,000 tested, 1.8% active | Orexin/Hypocretin receptor type 1 (Homo sapiens), O43613 | AID 485270, 2010; in the data active = inhibition mostly above about 38%, no sharp cut-off; inactive = mostly below about 40%;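 note: 0% = agonist challenge alone and 100% = reference antagonist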
TAAR1 ag conf – human TAAR1 agonists, retest of hits, confirmation, Fluo-8 calcium fluorescence, CHO RD-HGA16 cells. shares compounds with TAAR1 ag. scaled: DMSO 0%, maximal phenethylamine 100%. 2,400 tested, 82% active. AID 651783, 2012. activation, % at 3 µM;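 active = activation above a cutoff set at the run's mean compound activation plus 3 SD, cut at about 39% in these data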
Ga16 nonsel ag – nonselective calcium mobilization agonists, CHO-Ga16 cells, counter-screen for hTAAR1 agonist project, cell-based, fluorescence, CHO-Ga16 parental line | activation, % at 3 µM | 2,400 tested, 50% active | AID 651787, 2012 | shares compounds with TAAR1 ag | Fluo-8 calcium fluorescence; normalized to maximal ATP response, DMSO zero;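 active = activation above the run cutoff, the mean activation over all tested wells plus 3 SD, cut at about 12% in these data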;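 note: 0% = DMSO wells and 100% = maximal ATP response on the peak over basal ratio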
TAAR1 desensitize – TAAR1 desensitization by agonist hits, confirmation, counter-screen for TAAR1 agonist project, cell-based, fluorescence, tachyphylaxis; CHO RD-HGA16 hTAAR1, Fluo-8 calcium, beta-PEA response inhibition; inhibition, % at 3 µM; shares compounds with TAAR1 ag; AID 651951, 2012; 2,400 tested, 46% active;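 active = inhibition above the run cutoff, the mean inhibition of all test compounds plus 3 SD, cut at about 49% in these data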;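 note: beta-PEA stimulus applied at its EC80; loss of beta-PEA calcium signal after compound pretreatment read as receptor desensitization; 0% = DMSO with beta-PEA at EC80 and 100% = DMSO alone without agonist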
Ga16 nonsel ant – inhibition of ATP-evoked calcium response in CHO-Ga16 cells, counter-screen for TAAR1 agonist project, cell-based, fluorescence. shares compounds with TAAR1 ag. CHO-Ga16 ATP-induced calcium, Fluo-8 fluorescence. inhibition, % at 3 µM. 2,400 tested, 39% active. AID 651952, 2012;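 active = inhibition above the plate's mean compound inhibition plus 3 SD, computed per plate, cut at about 22% in these data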;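 note: 0% = EC80 ATP with DMSO and 100% = DMSO wells without ATP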
An asterisk follows results filed as active; . = not tested or not shown; ! = a repeat was not active.

SMILES | TAAR1 antagonist | GalR3 antagonist | TAAR1 ag | OX1R antag-1 | CHO parental Ca | OX1R antag-2 | TAAR1 ag conf | Ga16 nonsel ag | TAAR1 desensitize | Ga16 nonsel ant
CN=c1scc(-c2cccs2)n1/N=C/c1ccc(O)c(O)c1O | 14 | 0 | 45* | -6 | 0 | 22 | 56* | 21* | 45 | 18
CC(C)c1ccc(N2C(=O)/C(=C/N(C)C)SC2=S)cc1 | 49* | -8 | 59* | 52* | 18 | 2 | 58* | 56* | 51* | 65*
COc1ccc(CCNC(=O)C2CC=CCC2C(=O)O)cc1 (configuration not stated) | -29 | -2 | 50* | -1 | 13 | 11 | 60* | 5 | 14 | 7
CCCCNC(=O)C1C(c2ccc(OC)cc2)=Nc2ccccc2N1C(=O)c1ccncc1 (configuration not stated) | -14 | 0 | 4 | . | . | . | . | . | . | .
CCN(CC)C(=O)c1csc([C@@H]2O[C@H](CO)[C@H](O)[C@H](O)[C@H]2O)n1 | -21 | -6 | 11 | . | . | . | . | . | . | .
Cc1ccc(C(C)NC(=O)/C(C#N)=C\c2c(C)[nH]c3ccccc23)cc1 (configuration not stated) | 44 | -7 | 63* | -5 | 33* | 18 | 59* | 33* | 48 | 39*
O=C(CNS(=O)(=O)c1ccc(F)c(Cl)c1)NCCc1ccccc1 | -26 | -2 | 45* | -25 | -17 | 8 | 65* | 8 | 13 | -1
CC(C)C[C@H]1COc2cccc(N3CCN(Cc4ccccc4F)CC3)c2S(=O)(=O)N1 | 27 | -6 | 9 | . | . | . | . | . | . | .
CC(=O)Nc1ncc(Cc2cccc(Cl)c2Cl)s1 | 4 | -4 | 6 | -10 | -2 | 16 | . | . | . | .
COc1ccc(NC(=O)c2ccc(COc3ccccc3OC)o2)cc1OC | 26 | -2 | 12 | -4 | 2 | 22 | . | . | . | .
O=C(O)C1C2CCC(C2)C1C(=O)NCCc1ccc(F)cc1 (configuration not stated) | 79* | -9 | 78* | -3 | -8 | -2 | 77* | 6 | 55* | 13
O=C(NCC(c1ccco1)N1CCc2ccccc2C1)c1ccc(F)cc1 (configuration not stated) | -18 | -3 | 46* | -25 | -23 | 24 | 19 | 1 | 1 | 11
CCC(C)[C@H]1CNCCN1CCc1cc(C(F)(F)F)cc(C(F)(F)F)c1 (some centres not stated) | -36 | 6 | 49* | -18 | 30 | 12 | 59* | 23* | 3 | 10
Cc1ccc(SCc2nc(-c3ccncc3)no2)cc1 | -4 | -1 | 52* | -11 | 1 | 17 | 9 | 4 | 6 | 7
Cc1ccc2nc(NC(=O)CCNS(=O)(=O)c3cccs3)sc2c1 | 9 | -7 | 9 | 5 | 2 | 20 | . | . | . | .
CCc1ccc(/C=N/NC(=O)c2nnn(-c3nonc3N)c2C(C)C)cc1 | 80* | -3 | 133* | -47 | -20 | 4 | 134* | 101* | 96* | 59*
